Published values from different studies.
Each line is one published result; the experiments were not run side by side.
Target: Cyclin-dependent kinase 18 (CDK18, Homo sapiens, UniProt Q07002)

| assay | conditions | remaining binding | Compound |
| --- | --- | --- | --- |
| binding | 1 µM | 100% | C[C@@H]1CCN(c2nccc(-c3cnn4ncccc34)n2)C1 |
| binding | 10 µM | 23% | CN1CCN(c2ccc(Nc3nccc(-c4ccccc4)n3)cc2C(F)(F)F)CC1 |
| cell-free assay, competition with immobilised ligand | 1 µM | 100% | O=C1CCc2cc(Nc3cc(OC4CCOCC4)c([N+](=O)[O-])cc3Cl)ccc2N1 |
| binding, competition with immobilised ligand | 1 µM | 99% | O=C(NCCCN1CCOCC1)c1ccc(Nc2nccc(-c3cc4ccccc4s3)n2)cc1 |
| binding | 1 µM | 89% | CN(C)c1nccc(-c2cnn3ncccc23)n1 |
| binding, competition with immobilised ligand | 1 µM | 43% | O=C(c1ccc(Nc2ncc(Cl)c(-c3ccc(Cl)s3)n2)cc1)N1CCC(N2CCCC2)CC1 |
| cell-free assay, competition with immobilised ligand | 0.1 µM | 100% | CCOC(=O)c1cc2cc(-c3cc(C(=O)NCc4ccc(C(=O)O)cc4)nn3C)ccc2[nH]1 |
| binding, competition with immobilised ligand | 1 µM | 100% | CCN1CCN(Cc2ccc(C(=O)Nc3ccc(C)c(Oc4ccc5c(c4)CC(=O)N5)c3)cc2C(F)(F)F)CC1 |
| binding, competition with immobilised ligand | 10 µM | 100% | c1cncc(-c2cccc(Nc3nccc(NC4CCCCC4)n3)c2)c1 |
| cell-free assay, competition with immobilised ligand | 1 µM | 100% | C[C@H](c1cccc(C#N)c1)n1cc(Cl)cc(C(N)=O)c1=N |
| binding | 1 µM | 98% | c1cnn2ncc(-c3ccnc(N4CCC45COC5)n3)c2c1 |
| binding, competition with immobilised ligand | 1 µM | 64% | O=C(c1ccc(Nc2ncc(Cl)c(-c3cc4ccccc4s3)n2)cc1)N1CCC(N2CCCC2)CC1 |
| binding | 1 µM | 86% | F[C@@H]1CCN(c2nccc(-c3cnn4ncccc34)n2)C1 |
| cell-free assay, competition with immobilised ligand | 1 µM | 69% | NS(=O)(=O)c1cc(NC(=O)C2(c3ccccc3Cl)CC2)ccc1Oc1cccc(Cl)c1 |
| binding, competition with immobilised ligand | 1 µM | 86% | O=C(NCC1CCOCC1)c1n[nH]cc1NC(=O)c1c(F)cccc1F |
| binding, competition with immobilised ligand | 1 µM | 95% | C=CC(=O)N1CCC(C(=O)NCC(=O)N2CCN(c3nc(-c4cnc(N)nc4C(F)F)nc(N4CCOCC4)n3)CC2)CC1 |
| cell-free assay, competition with immobilised ligand | 1 µM | 89% | CCC(=N\O)/C(C)=C/c1ccc(F)cc1 |
| binding, competition with immobilised ligand | 1 µM | 98% | COc1cnc(Nc2cccc(S(N)(=O)=O)c2)nc1N1CCN(c2ccccc2)CC1 |
| binding | 1 µM | 100% | N[C@@H]1CCN(c2nccc(-c3cnn4ncccc34)n2)C1 |
| cell-free assay, competition with immobilised ligand | 1 µM | 98% | O=C(Nc1ccc(Oc2ccc(F)cc2)cc1)N1CCc2ncccc2[C@H]1c1ccc(F)cc1 |
| binding | 1 µM | 100% | CN(C)c1nccc(-c2cnc3ncccn23)n1 |
| binding, competition with immobilised ligand | 1 µM | 100% | Nc1ncc2c(n1)-c1c([nH]c3ccc(C#CC4CC4)cc13)CCCC2 |
